From ChEMBL document CHEMBL1123220, “Structure-activity studies of 16-methoxy-16-methyl prostaglandins” (1986)

Experiments:
Rattus norvegicus [1] = assay: Compound was evaluated for antisecretion activity using stomach perfusion test in the anesthetized rat (iv administration); assay type: functional; details: read-out: ID50 (the source's name)
Mus musculus = assay: Compound was evaluated for diarrheal effect in mice (po administration); assay type: functional
In short: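 Mice fasted 24 h, then given logarithmically graded oral doses of 100–4000 μg/kg. Animals caged singly on blotting paper for 1 h, and stool dampness spots scored on a 0–4 scale. ED50 calculated by the Miller–Tainter method.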

Rattus norvegicus [2] = assay: Compound was evaluated for antisecretion activity using stomach perfusion test in the anesthetized rat (iv administration) in experiment 1; assay type: functional; details: read-out: ID50 (the source's name)
In short: (§1)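 Stomach perfusion in anesthetized rats. Gastric hypersecretion driven by continuous iv histamine infusion at 1.5 mg/kg per hour. Compound given iv. ID50 read from a plot of response, as percent of control, against log dose.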

Rattus norvegicus [3] = assay: Compound was evaluated for antisecretion activity using stomach perfusion test in the anesthetized rat (iv administration) in experiment 2; assay type: functional; details: read-out: ID50 (the source's name); in short: as §1
Cricetinae gen. sp. [4] = assay: Antifertility activity was determined in hamsters (two to six dose levels, 6-18 animals per group) treated subcutaneously (sc) from day 4 to day 6 of gestation; assay type: functional, Mesocricetus auratus
In short: (§2)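 Syrian Golden hamsters dosed sc on three consecutive days, gestation days 4 to 6. Two to six dose levels, 6–18 animals per group. Animals killed on day 10 of gestation, and implantation sites and live fetuses counted.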

Cricetinae gen. sp. [5] = assay: (§3) Antifertility activity was determined in hamsters (two to six dose levels, 6-18 animals per group) treated subcutaneously (sc) from day 4 to day 6 of gestation.; assay type: functional, Mesocricetus auratus; in short: as §2
[6] = Ratio of ED50 for diarrhea to ID50 (antisecretory activity); assay type: functional
Rattus norvegicus [7] = assay: Compound was evaluated for antisecretion activity using stomach perfusion test in the anesthetized rat (ig administration); assay type: functional; details: for ED50: Rattus norvegicus, Stomach, po, read-out: ID50 (the source's name)
Cricetinae gen. sp. [8] = assay: as §3; assay type: functional, Cricetulus griseus; in short: as §2
Rattus norvegicus [9] = assay: Compound was evaluated for antisecretion activity using stomach perfusion test in the anesthetized rat (iv administration); At the dose of 500 ug/kg, some animals died; assay type: functional; details: read-out: ID50 (the source's name)
[10] = Mus musculus, po, read-out: ED50

## CCCC[C@@H](OC)[C@H](O)/C=C/C1[C@H](O)CC(=O)[C@@H]1C/C=C\CCCC(=O)O (some centres not stated)
Rattus norvegicus [1]
  ED50: > 0.05 mg/kg

## CCCC[C@](C)(OC)[C@@H](O)/C=C/C1[C@H](O)CC(=O)[C@@H]1CCCCCCC(=O)OC (stereo in doubt; form 2)
Mus musculus
  ED50: 0.774 mg/kg
Rattus norvegicus [2]
  ED50: 0.1 mg/kg
Rattus norvegicus [3]
  ED50: 0.3 mg/kg

## CCCC[C@](C)(OC)[C@H](O)/C=C/C1[C@H](O)CC(=O)[C@@H]1C/C=C\CCCC(=O)OC (some centres not stated)
Rattus norvegicus [1]
  ED50: 0.5 mg/kg
Mus musculus; [10]
  ED50: 0.479 mg/kg
Cricetinae gen. sp. [4]
  ED50: > 1 mg/kg

## CCCC[C@](C)(OC)[C@@H](O)/C=C/C1[C@H](O)CC(=O)[C@@H]1C/C=C\CCCC(=O)OC (some centres not stated)
Rattus norvegicus [1]
  ED50: 1.5 mg/kg
Mus musculus; [10]
  ED50: 0.912 mg/kg
Cricetinae gen. sp. [4]
  ED50: > 1 mg/kg

## CCCC[C@](C)(OC)[C@H](O)/C=C/C1[C@H](O)C[C@H](O)[C@@H]1C/C=C\CCCC(=O)OC (some centres not stated)
Rattus norvegicus [1]
  ED50: > 2 mg/kg
Mus musculus; [10]
  ED50: 1.81 mg/kg
Cricetinae gen. sp. [5]
  ED50: 1.5 mg/kg

## CCCCC[C@H](O)/C=C/[C@H]1[C@H](O)CC(=O)[C@@H]1CCCCCCC(=O)O [ALPROSTADIL]
Rattus norvegicus [1]
  ED50: 0.0285 mg/kg
Mus musculus; [10]
  ED50: 1.02 mg/kg
Cricetinae gen. sp. [5]
  ED50: 1.8 mg/kg
[6]
  Ratio: 36

## CCCCC[C@H](O)/C=C/[C@H]1[C@H](O)CC(=O)[C@@H]1C/C=C\CCCC(=O)O [DINOPROSTONE]
Rattus norvegicus [1]
  ED50: 0.026 mg/kg
Mus musculus; [10]
  ED50: 1.5 mg/kg
Rattus norvegicus [7]
  ED50: > 0.1 mg/kg
Cricetinae gen. sp. [5]
  ED50: 0.7 mg/kg
[6]
  Ratio: 58

## CCCC[C@](C)(OC)[C@@H](O)/C=C/C1[C@H](O)C[C@H](O)[C@@H]1C/C=C\CCCC(=O)OC (some centres not stated)
Rattus norvegicus [1]
  ED50: > 4 mg/kg
Mus musculus; [10]
  ED50: > 4 mg/kg
Cricetinae gen. sp. [5]
  ED50: > 4 mg/kg

## CCCC[C@@](C)(OC)[C@H](O)/C=C/C1[C@H](O)CC(=O)[C@@H]1CCCCCCC(=O)OC (some centres not stated)
Rattus norvegicus [1]
  ED50: 0.0045 mg/kg
Mus musculus; [10]
  ED50: 1.35 mg/kg
Rattus norvegicus [7]
  ID50: 0.015 mg/kg
  ED50: 0.015 mg/kg
[6]
  Ratio: 300
Cricetinae gen. sp. [4]
  ED50: > 2.5 mg/kg

## CCCC[C@@](C)(OC)[C@@H](O)/C=C/C1[C@H](O)CC(=O)[C@@H]1CCCCCCC(=O)OC (some centres not stated)
Rattus norvegicus [1]
  ED50: > 1 mg/kg
Mus musculus; [10]
  ED50: > 4 mg/kg
Cricetinae gen. sp. [4]
  ED50: > 2.5 mg/kg

## CCCCC[C@H](O)/C=C/[C@@H]1[C@@H](C/C=C\CCCC(=O)O)[C@@H](O)C[C@H]1O [DINOPROST]
Mus musculus; [10]
  ED50: 0.57 mg/kg
Cricetinae gen. sp. [8]
  ED50: 0.06 mg/kg
Rattus norvegicus [9]
  ED50: > 0.3 mg/kg

## CCCC[C@@](C)(OC)[C@@H](O)/C=C/C1[C@H](O)CC(=O)[C@@H]1C/C=C\CCCC(=O)OC (some centres not stated)
Cricetinae gen. sp. [4]
  ED50: > 1 mg/kg

## CCCC[C@@](C)(OC)[C@@H](O)/C=C/C1[C@H](O)C[C@H](O)[C@@H]1C/C=C\CCCC(=O)OC (some centres not stated)
Rattus norvegicus [1]
  ED50: > 2 mg/kg
Mus musculus; [10]
  ED50: > 4 mg/kg
Cricetinae gen. sp. [5]
  ED50: > 4 mg/kg

## CCCC[C@@](C)(OC)[C@H](O)/C=C/C1[C@H](O)C[C@H](O)[C@@H]1C/C=C\CCCC(=O)OC (some centres not stated)
Rattus norvegicus [1]
  ED50: 1.5 mg/kg
Mus musculus; [10]
  ED50: 0.888 mg/kg
Cricetinae gen. sp. [5]
  ED50: 0.6 mg/kg

## CCCC[C@@](C)(OC)[C@H](O)/C=C/C1[C@H](O)CC(=O)[C@@H]1C/C=C\CCCC(=O)OC (some centres not stated)
Rattus norvegicus [1]
  ED50: 0.0072 mg/kg
Mus musculus; [10]
  ED50: 0.757 mg/kg
[6]
  Ratio: 105
Cricetinae gen. sp. [4]
  ED50: > 1 mg/kg

## CCCC[C@](C)(OC)[C@@H](O)/C=C/C1[C@H](O)CC(=O)[C@@H]1CCCCCCC(=O)OC (stereo in doubt; form 1)
Rattus norvegicus [1]
  ED50: > 3 mg/kg
Mus musculus
  ED50: >4 mg/kg
Cricetinae gen. sp. [4]
  ED50: > 2.5 mg/kg

## CCCCC(OC)[C@H](O)/C=C/C1[C@H](O)CC(=O)[C@@H]1CCCCCCC(=O)O (some centres not stated)
Rattus norvegicus [7]
  ED50: > 0.1 mg/kg
